Assay results as given in ChEMBL document CHEMBL4052679, “Design, synthesis and biological evaluation of novel indolin-2-ones as potent anticancer compounds” (Bioorg Med Chem Lett, 2017).
The source made the active and inactive calls. The rule behind the calls is not given here.

Key:
[1] = molecular target: Cyclin-dependent kinase 2/cyclin E1 (Homo sapiens) (UniProt P24864+P24941); experiment: Inhibition of CDK2/Cyclin E1 (unknown origin) at 10 uM; type: protein-complex assay
[2] = molecular target: CDK9/cyclin T1 (Homo sapiens) (UniProt O60563+P50750); experiment: Inhibition of CDK9/Cyclin T1 (unknown origin) at 10 uM; type: protein-complex assay
MDA-MB-231 [3] = experiment: Induction of cell cycle arrest in human MDA-MB-231 cells assessed as increase in accumulation at subG1 phase at 5 times IC50 incubated for 24 hrs by propidium iodide staining based flow cytometry; type: functional
Procedure, shortened: (§1)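 MDA-MB-231 cells exposed 24 h. Combretastatin A-4 at 200 nM served as reference for G2/M arrest. Cells were then fixed, stained with propidium iodide, and phase distribution was read on a flow cytometer.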

MDA-MB-231 [4] = experiment: Growth inhibition of human MDA-MB-231 cells incubated for 3 days by SRB assay; type: functional, cell-based; details: MDA-MB-231, 72 h
MCF7 = experiment: Growth inhibition of human MCF7 cells incubated for 3 days by SRB assay; type: functional, cell-based; details: MCF7, 72 h
A549 = experiment: Growth inhibition of human A549 cells incubated for 3 days by SRB assay; type: functional, cell-based; details: A549, 72 h
KB = experiment: Growth inhibition of human KB cells incubated for 3 days by SRB assay; type: functional, cell-based; details: 72 h
[5] = Growth inhibition of human KBVIN cells incubated for 3 days by SRB assay; type: functional, cell-based; details: 72 h
HepG2 [6] = experiment: Growth inhibition of human HepG2 cells incubated for 3 days by MTT assay; details: HepG2, 72 h
A2780 [7] = experiment: Growth inhibition of human A2780 cells incubated for 3 days by MTT assay; details: A2780, 72 h
HCT-116 [8] = experiment: Growth inhibition of human HCT116 cells incubated for 3 days by MTT assay; details: HCT-116, 72 h
BGC-823 [9] = experiment: Growth inhibition of human BGC823 cells incubated for 3 days by MTT assay; details: BGC-823, 72 h
NCI-H1650 [10] = experiment: Growth inhibition of human NCI-H1650 cells incubated for 3 days by MTT assay; details: NCI-H1650, 72 h
HepG2 [11] = experiment: Growth inhibition of human HepG2 cells at 10 uM incubated for 3 days by MTT assay
A2780 [12] = experiment: Growth inhibition of human A2780 cells at 10 uM incubated for 3 days by MTT assay
HCT-116 [13] = experiment: Growth inhibition of human HCT116 cells at 10 uM incubated for 3 days by MTT assay
BGC-823 [14] = experiment: Growth inhibition of human BGC823 cells at 10 uM incubated for 3 days by MTT assay
NCI-H1650 [15] = experiment: Growth inhibition of human NCI-H1650 cells at 10 uM incubated for 3 days by MTT assay
MDA-MB-231 [16] = experiment: Induction of cell cycle arrest in human MDA-MB-231 cells assessed as increase in accumulation at G2/M phase at 5 times IC50 incubated for 24 hrs by propidium iodide staining based flow cytometry; type: functional; procedure, shortened: as §1
Homo sapiens = organism: Homo sapiens; experiment: Induction of microtubule destabilization in human MDA-MB-231 cells at 5 times IC50 incubated for 24 hrs by fluorescent microscopy; type: cell-based
Procedure, shortened: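 MDA-MB-231 cells treated 24 h alongside a DMSO control. Cells were fixed and immunostained for α-tubulin and phosphorylated histone H3, with DAPI for DNA. The microtubule network was judged in interphase cells (phospho-H3-negative) by confocal fluorescence microscopy with ×63 or ×40 objectives.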

Row | Compound | inhibition [1] | inhibition [2] | Activity (MDA-MB-231 [3]) | IC50 (MDA-MB-231 [4]) | IC50 (MCF7) | IC50 (A549) | IC50 (KB) | IC50 [5] | IC50 (HepG2 [6]) | IC50 (A2780 [7]) | IC50 (HCT-116 [8]) | IC50 (BGC-823 [9]) | IC50 (NCI-H1650 [10]) | growth inhibition (GI) (HepG2 [11]) | growth inhibition (GI) (A2780 [12]) | growth inhibition (GI) (HCT-116 [13]) | growth inhibition (GI) (BGC-823 [14]) | growth inhibition (GI) (NCI-H1650 [15]) | Activity (MDA-MB-231 [16]) | Activity (Homo sapiens)
1 | CN1CCN(c2cccc(N/C=C3\C(=O)Nc4ccc(NC(=O)c5c(F)cccc5F)cc43)c2)CC1 | inactive | inactive | Active | 4.43 µM | 4.44 µM | 4.75 µM | 4.4 µM | 7.86 µM | 3.03 µM | 2.03 µM | 2.15 µM | 2.67 µM | 1.63 µM | – | – | – | – | – | – | –
2 | O=C1Nc2ccc(F)cc2/C1=C\C(=O)c1sccc1Cl | inactive | inactive | – | – | – | – | – | – | 3.1 µM | 2.14 µM | 2.45 µM | 2.66 µM | 3.56 µM | – | – | – | – | – | – | –
3 | O=C1Nc2ccc(F)cc2/C1=C\C(=O)c1cccs1 | inactive | inactive | – | – | – | – | – | – | 8.78 µM | 2.75 µM | 1.84 µM | 7.75 µM | 3.22 µM | – | – | – | – | – | – | –
4 | O=C1Nc2ccc(F)cc2/C1=C\C(=O)c1ccc(O)cc1F | inactive | inactive | – | – | – | – | – | – | 3.44 µM | 1.58 µM | 1.07 µM | 6.12 µM | 3.46 µM | – | – | – | – | – | – | –
5 | O=C1Nc2ccc([N+](=O)[O-])cc2/C1=C\C(=O)c1ccc(C2CCCCC2)cc1 | inactive | inactive | – | – | – | – | – | – | 3.99 µM | 2.09 µM | 2.32 µM | 5.9 µM | 3.86 µM | – | – | – | – | – | – | –
6 | O=C1Nc2ccc(F)cc2/C1=C\C(=O)c1cc(Cl)sc1Cl | inactive | inactive | – | – | – | – | – | – | – | – | – | – | – | inactive | inactive | inactive | inactive | inactive | – | –
7 | O=C1Nc2ccc(F)cc2/C1=C\C(=O)c1nccs1 | inactive | inactive | – | – | – | – | – | – | – | – | – | – | – | inactive | inactive | inactive | inactive | inactive | – | –
8 | O=C1Nc2ccc(F)cc2/C1=C\C(=O)c1ccc[nH]1 | inactive | inactive | – | – | – | – | – | – | 3.12 µM | 2.17 µM | 1.38 µM | 6.42 µM | 2.84 µM | – | – | – | – | – | – | –
9 | O=C1Nc2ccccc2/C1=C1/Nc2ccccc2/C1=N\O | – | – | – | 7.59 µM | 6.81 µM | 5.82 µM | 5.34 µM | 5.17 µM | – | – | – | – | – | inactive | inactive | inactive | inactive | inactive | Active | inactive
10 | COc1ccc(C(=O)Nc2ccc3c(c2)/C(=C/Nc2cccc(N4CCN(C)CC4)c2)C(=O)N3)cc1 | inactive | inactive | – | – | – | – | – | – | 1.78 µM | 2.05 µM | 2.01 µM | 3.17 µM | 1.87 µM | – | – | – | – | – | – | –
11 | CN1CCN(c2cccc(N/C=C3\C(=O)Nc4ccc(NC(=O)c5c(Cl)cccc5Cl)cc43)c2)CC1 | inactive | inactive | – | – | – | – | – | – | 2.37 µM | 2.14 µM | 2.28 µM | 2.24 µM | 2.17 µM | – | – | – | – | – | – | –
12 | O=C1Nc2ccc(F)cc2/C1=C\C(=O)c1ccc(C2CCCCC2)cc1 | inactive | inactive | – | – | – | – | – | – | 2.84 µM | 2.31 µM | 2.52 µM | 4.45 µM | 2.73 µM | – | – | – | – | – | – | –
13 | CN1CCN(c2cccc(N/C=C3\C(=O)Nc4ccc(NC(=O)c5cccc(F)c5)cc43)c2)CC1 | inactive | inactive | – | – | – | – | – | – | 6.72 µM | 2.91 µM | 2.74 µM | 8.5 µM | 4.28 µM | – | – | – | – | – | – | –
14 | CC(C)CC(=O)Nc1ccc2c(c1)/C(=C/Nc1cccc(N3CCN(C)CC3)c1)C(=O)N2 | inactive | inactive | – | – | – | – | – | – | 5.07 µM | 3.37 µM | 9.41 µM | 6.08 µM | 5.87 µM | – | – | – | – | – | – | –
15 | O=C1Nc2ccccc2/C1=C\C(=O)c1c[nH]c2ccccc12 | inactive | inactive | – | – | – | – | – | – | 2.11 µM | 2.08 µM | 0.86 µM | 9.44 µM | 1.27 µM | – | – | – | – | – | – | –
16 | O=C1Nc2ccc(F)cc2/C1=C\C(=O)c1ccc2c(c1)OCO2 | inactive | inactive | – | 5.31 µM | > 10 µM | > 10 µM | > 10 µM | > 10 µM | 2.28 µM | 1.12 µM | 0.76 µM | 4.09 µM | 1.22 µM | – | – | – | – | – | Active | Active
17 | O=C1Nc2ccc(F)cc2/C1=C\C(=O)c1c[nH]c2ccccc12 | inactive | inactive | – | – | – | – | – | – | 1.86 µM | 2.44 µM | 3.01 µM | 8.99 µM | 6.58 µM | – | – | – | – | – | – | –
18 | CN1CCC(C(=O)Nc2ccc3c(c2)/C(=C/Nc2cccc(N4CCN(C)CC4)c2)C(=O)N3)CC1 | inactive | inactive | – | – | – | – | – | – | – | – | 4.67 µM | – | – | inactive | inactive | – | inactive | inactive | – | –
19 | CN1CCN(c2cccc(N/C=C3\C(=O)Nc4ccc(NC(=O)c5ccc[nH]5)cc43)c2)CC1 | inactive | inactive | – | – | – | – | – | – | 5.37 µM | 4.46 µM | – | – | 7.56 µM | – | – | inactive | inactive | – | – | –
20 | O=C1Nc2ccc(F)cc2/C1=C\C(=O)c1cnccn1 | inactive | inactive | – | – | – | – | – | – | – | – | – | – | – | inactive | inactive | inactive | inactive | inactive | – | –
21 | O=C1Nc2ccc(F)cc2/C1=C\C(=O)c1ccco1 | inactive | inactive | – | – | – | – | – | – | – | – | – | – | – | inactive | inactive | inactive | inactive | inactive | – | –
22 | O=C1Nc2ccc(F)cc2/C1=C\C(=O)c1ccc(-n2ccnc2)cc1 | inactive | inactive | – | – | – | – | – | – | – | – | – | – | – | inactive | inactive | inactive | inactive | inactive | – | –
23 | O=C1Nc2ccc(F)cc2/C1=C\C(=O)c1cnc2ccc(Cl)nn12 | inactive | inactive | – | – | – | – | – | – | 3.09 µM | 2.37 µM | 1.41 µM | 8.02 µM | 2.73 µM | – | – | – | – | – | – | –
24 | O=C1Nc2ccc(F)cc2/C1=C\C(=O)c1ccccc1O | inactive | inactive | – | – | – | – | – | – | – | – | – | – | – | inactive | inactive | inactive | inactive | inactive | – | –
25 | CC(=O)O[C@H]1C(=O)[C@@]2(C)[C@H]([C@H](OC(=O)c3ccccc3)[C@]3(O)C[C@H](OC(=O)[C@H](O)[C@@H](NC(=O)c4ccccc4)c4ccccc4)C(C)=C1C3(C)C)[C@]1(OC(C)=O)CO[C@@H]1C[C@@H]2O [PACLITAXEL] | – | – | – | – | – | – | – | – | 0.02 µM | 0.03 µM | 0.03 µM | 0.001 µM | 0.07 µM | – | – | – | – | – | – | –
